Data as given in ChEMBL document CHEMBL1138814, “Synthesis, antiviral activity, and mode of action of some 3-substituted 2,5,6-trichloroindole 2'- and 5'-deoxyribonucleosides” (J Med Chem, 2004).

Key:
[1] = Cytotoxicity against KB cells was determined by crystal violet staining and spectrophotometric quantitation of dye eluted from stained cells; format: functional, cell-based; conditions: Homo sapiens
How it was run: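 KB cells were seeded at 3000–5000 per well and incubated overnight. Compound was added at six to eight concentrations for 48 h at 37 °C in CO2, covering two population doublings. Cells were fixed in 95% ethanol and stained with 0.1% crystal violet, and the dye was eluted with acidified ethanol and read at 570 nm. IC50 came from regression of percent inhibition against log concentration.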

HFF [2] = test: Inhibitory concentration required against human cytomegalovirus (HCMV) expressed in HFF cells was determined by plaque reduction assay; format: functional, cell-based
How it was run: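 HCMV Towne strain at about 100 pfu/cm² was adsorbed onto HFF monolayers. Compounds from 10 mg/mL DMSO stocks were diluted in growth medium and added at four to eight concentrations in duplicate wells. After 7–10 days at 37 °C, cells were fixed and stained with crystal violet and plaques counted microscopically. Percent plaque reduction versus no drug was regressed against log concentration to give IC50.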

HFF [3] = test: Cytotoxicity produced in stationary HFF cells was determined by microscopic inspection of uninfected cells; format: functional, cell-based; conditions: Homo sapiens
How it was run: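 Cytotoxicity was scored visually by microscopy on stationary HFF cells not affected by virus, at the time of HCMV plaque enumeration, in duplicate wells. IC50 came from linear regression of percent inhibition against log concentration.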

[4] = Inhibitory concentration required against herpes simplex virus type-1 (HSV-1) expressed in BSC-1 cells was determined by ELISA assay; format: functional, cell-based, Cercopithecidae
How it was run: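 BSC-1 cells (10 000/well, MEM(E) with 10% calf serum) were incubated overnight. Drug (quadruplicate) and HSV-1 at 100 pfu/well were then added, followed by 3 days at 37 °C. Plates were blocked and probed with HRP-conjugated rabbit anti-HSV-1 antibody, developed with TMB and stopped with H2SO4, with absorbance read at 450 and 570 nm. Percent absorbance reduction versus no drug was regressed against log concentration to give IC50.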

HFF [5] = test: Inhibitory concentration required against human cytomegalovirus (HCMV) C4 strain (UL56 + UL89 mutant gene) expressed in HFF cells was determined by plaque reduction assay; format: functional, cell-based
How it was run: (§1)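 HFF monolayers in 24-well dishes were infected with about 100 pfu HCMV per cm² (wild type Towne; mutant strains carry UL56, UL89 or UL56 + UL89 mutations). After adsorption, drug from 10 mg/mL DMSO stock was diluted in medium and added at four to eight concentrations in duplicate wells. Cells were held 7–10 days at 37 °C, then crystal-violet stained and plaques counted against no-drug controls. IC50 came from linear regression of % inhibition versus log10 concentration, averaged over two experiments.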

HFF [6] = test: Inhibitory concentration required against human cytomegalovirus (HCMV) D10 strain (UL89 mutant gene) expressed in HFF cells was determined by plaque reduction assay; format: functional, cell-based; how it was run: as §1
HFF [7] = test: Inhibitory concentration required against human cytomegalovirus (HCMV) wild type expressed in HFF cells was determined by plaque reduction assay; format: functional, cell-based; how it was run: as §1
HFF [8] = test: Inhibitory concentration required against human cytomegalovirus (HCMV) r56 strain (UL56 mutant gene) expressed in HFF cells was determined by plaque reduction assay; format: functional, cell-based; how it was run: as §1

Compound	IC50 [1] [µM]	IC50 (HFF [2]) [µM]	IC50 (HFF [3]) [µM]	IC50 [4] [µM]	IC50 (HFF [5]) [µM]	IC50 (HFF [6]) [µM]	IC50 (HFF [7]) [µM]	IC50 (HFF [8]) [µM]
COc1c(C=O)c2cc(Cl)c(Cl)cc2n1[C@H]1C[C@H](O)[C@@H](CO)O1	20	> 100	100	> 100	–	–	–	–
CC(=O)c1c(Cl)n(C2O[C@H](CO)[C@@H](O)C2O)c2cc(Cl)c(Cl)cc12 (single isomer, unassigned)	–	–	–	–	6.2	0.72	0.26	1.2
OC[C@H]1O[C@@H](n2c(Cl)nc3cc(Cl)c(Cl)cc32)C[C@@H]1O	–	20	> 100	–	–	–	–	–
OC[C@H]1O[C@@H](n2c(Cl)nc3cc(Cl)c(Cl)cc32)C(O)[C@@H]1O (single isomer, unassigned)	210	–	–	102	–	–	–	–
O=Cc1c(Cl)n(C2O[C@H](CO)[C@@H](O)C2O)c2cc(Cl)c(Cl)cc12 (single isomer, unassigned)	45	–	–	40	4.8	0.88	0.46	1.8
OC[C@H]1O[C@@H](n2c(Cl)c(-c3ccco3)c3cc(Cl)c(Cl)cc32)C[C@@H]1O	50	3.6	3.2	20	–	–	–	–
Nc1nc2c(ncn2COC(CO)CO)c(=O)[nH]1 [GANCICLOVIR]	> 100	–	> 100	3.5	2.5	1.2	1.2	1.2
OC[C@H]1O[C@@H](n2c(Br)nc3cc(Cl)c(Cl)cc32)C(O)[C@@H]1O (single isomer, unassigned)	> 100	–	–	130	29	12	0.99	6.7
O=Cc1c(Cl)n(C2O[C@H](CF)[C@@H](O)C2O)c2cc(Cl)c(Cl)cc12 (single isomer, unassigned)	20	0.6	32	20	–	–	–	–
OC[C@H]1O[C@@H](n2c(Cl)c(-c3ccsc3)c3cc(Cl)c(Cl)cc32)C[C@@H]1O	50	38	32	20	–	–	–	–
CC(=O)c1c(Br)n([C@H]2C[C@H](O)[C@@H](CO)O2)c2cc(Cl)c(Cl)cc12	> 100	0.34	> 100	> 100	–	–	–	–
CC(=O)c1c(Cl)n([C@H]2C[C@H](O)[C@@H](CO)O2)c2cc(Cl)c(Cl)cc12	400	0.3	> 100	8	2.1	0.76	0.22	1.8
N#Cc1c(Cl)n([C@H]2C[C@H](O)[C@@H](CO)O2)c2cc(Cl)c(Cl)cc12	60	0.3	32	35	–	–	–	–
N#Cc1c(Cl)n(C2O[C@H](CN=[N+]=[N-])[C@@H](O)C2O)c2cc(Cl)c(Cl)cc12 (single isomer, unassigned)	60	3	> 100	15	–	–	–	–
C[C@H]1OC(n2c(Cl)c(C=O)c3cc(Cl)c(Cl)cc32)C(O)[C@@H]1O (single isomer, unassigned)	25	0.3	32	20	–	–	–	–
C[C@H]1OC(n2c(Cl)c(C#N)c3cc(Cl)c(Cl)cc32)C(O)[C@@H]1O (single isomer, unassigned)	40	0.19	32	32	–	–	–	–
CC(=O)OC[C@H]1OC(n2c(Cl)c(C=O)c3cc(Cl)c(Cl)cc32)C(O)[C@@H]1O (single isomer, unassigned)	–	–	–	–	3.3	0.88	0.22	1.6
COc1c(C#N)c2cc(Cl)c(Cl)cc2n1[C@H]1C[C@H](O)[C@@H](CO)O1	> 100	68	> 100	90	–	–	–	–
N#Cc1c(Cl)n(C2O[C@H](CO)[C@@H](O)C2O)c2cc(Cl)c(Cl)cc12 (single isomer, unassigned)	35	–	–	> 100	–	–	–	–
[N-]=[N+]=NC[C@H]1OC(n2c(Cl)c(C=O)c3cc(Cl)c(Cl)cc32)C(O)[C@@H]1O (single isomer, unassigned)	25	0.32	32	10	–	–	–	–
C[C@H]1OC(n2c(Cl)nc3cc(Cl)c(Cl)cc32)C(O)[C@@H]1O (single isomer, unassigned)	–	0.36	100	–	–	–	–	–
N#Cc1c(Cl)n(C2O[C@H](CF)[C@@H](O)C2O)c2cc(Cl)c(Cl)cc12 (single isomer, unassigned)	50	2.7	32	40	–	–	–	–
